Assay results: publication PMC8144927 (Virology, 2021)

Molecular target: angiotensin-converting enzyme 2 (ACE2) (Homo sapiens, UniProt Q9BYF1)
Experiment: SPR
Type: binding
In short: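 Nitrilotriacetic acid (NTA) sensor chip surface primed and charged with Ni2+ by sequential injection of 200 mM imidazole and 40 mM NiCl2. His6-tagged ACE2 protein at 20 μg/mL captured on the chip, with test compound as analyte. Supporting ACE2h cell membrane chromatography: 10.0 mm × 2.0 mm column, 37 °C, 0.2 mL/min, 2 mM phosphate-buffered saline (pH 7.4), detection at 284 nm.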

Sequence of angiotensin-converting enzyme 2 (ACE2) (Q9BYF1 18-805): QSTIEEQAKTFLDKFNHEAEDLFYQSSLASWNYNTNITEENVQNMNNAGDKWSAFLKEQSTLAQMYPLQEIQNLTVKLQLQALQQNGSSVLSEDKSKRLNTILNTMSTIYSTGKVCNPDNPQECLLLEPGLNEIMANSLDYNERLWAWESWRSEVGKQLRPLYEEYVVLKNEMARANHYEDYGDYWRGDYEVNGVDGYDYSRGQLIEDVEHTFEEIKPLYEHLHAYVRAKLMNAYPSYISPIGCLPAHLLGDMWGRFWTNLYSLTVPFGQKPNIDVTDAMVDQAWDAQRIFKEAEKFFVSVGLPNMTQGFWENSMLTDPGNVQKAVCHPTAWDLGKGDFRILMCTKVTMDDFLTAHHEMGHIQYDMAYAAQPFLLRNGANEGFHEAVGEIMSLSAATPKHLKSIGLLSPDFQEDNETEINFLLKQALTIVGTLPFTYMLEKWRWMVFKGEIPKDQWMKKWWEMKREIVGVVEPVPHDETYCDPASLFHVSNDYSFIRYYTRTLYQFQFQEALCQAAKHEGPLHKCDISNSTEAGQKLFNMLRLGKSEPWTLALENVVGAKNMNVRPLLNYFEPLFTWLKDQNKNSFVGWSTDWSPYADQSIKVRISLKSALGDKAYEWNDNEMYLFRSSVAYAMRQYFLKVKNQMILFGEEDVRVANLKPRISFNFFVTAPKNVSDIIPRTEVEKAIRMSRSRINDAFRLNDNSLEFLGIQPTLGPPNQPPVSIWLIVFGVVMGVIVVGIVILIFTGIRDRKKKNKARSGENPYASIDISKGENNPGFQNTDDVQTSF

## CN1CCCC(n2nc(Cc3ccc(Cl)cc3)c3ccccc3c2=O)CC1 (stereo not shown) [azelastine]
  Kd: 258 nM
